This is a sample that favours compounds with a hit; in the whole collection about 3.8% have one here.
FGF22 binding: binders of human FGF22 protein, primary screen, FGF22 synaptogenesis inhibitor project, biophysical, thermal shift, single point | Fibroblast growth factor 22 (Homo sapiens), Q9HCT0 | recombinant FGF22 thermal shift, SYPRO orange fluorescence; percent of sucrose octasulfate shift, DMSO zero | actives 1.5% (n = 340,000) | activity (Tm shift, normalised), % at 9.99 µM;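 active means mean Tm shift, scaled 0 neutral to 100 positive control, at about 1.3% or above, every replicate too, limit read from the data; inconclusive means no clear call, values can overlap the other calls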
Target sequence (Q9HCT0 whole entry, looked up): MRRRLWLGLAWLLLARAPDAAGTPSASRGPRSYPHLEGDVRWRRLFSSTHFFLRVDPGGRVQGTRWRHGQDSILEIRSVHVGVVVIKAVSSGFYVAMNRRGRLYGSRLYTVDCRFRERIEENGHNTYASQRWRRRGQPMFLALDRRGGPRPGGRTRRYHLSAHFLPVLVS
SIRT5 block: SIRT5 desuccinylase inhibitors, primary screen, biochemical, fluorescence imaging, single point, set 5 | NAD-dependent protein deacylase sirtuin-5, mitochondrial (Homo sapiens), Q9NXA8 | Purified SirT5, succinyl-peptide AMC, trypsin-coupled fluorescence | inhibition, % at 15 µM | actives 1.1% (n = 330,000); in the data active means inhibition above about 15%; inconclusive means no clear call, values can overlap the other calls
Target sequence (Q9NXA8 whole entry, looked up): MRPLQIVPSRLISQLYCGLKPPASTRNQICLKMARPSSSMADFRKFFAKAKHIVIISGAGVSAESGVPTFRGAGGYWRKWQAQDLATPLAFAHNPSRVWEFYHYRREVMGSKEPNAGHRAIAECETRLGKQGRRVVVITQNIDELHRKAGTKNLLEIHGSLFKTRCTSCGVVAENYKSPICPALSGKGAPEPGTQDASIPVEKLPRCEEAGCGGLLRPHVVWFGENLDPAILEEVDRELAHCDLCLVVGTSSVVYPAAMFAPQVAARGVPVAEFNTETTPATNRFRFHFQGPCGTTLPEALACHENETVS
ARNT TACC3 PPI: disruptors of ARNT/TACC3 protein interaction, primary screen, biochemical, AlphaScreen, single concentration; AID 623870, 2012; inhibition, % at 9.99 µM; AlphaScreen His-ARNT PAS-B/GST-TACC3 binding, luminescence; TACC3 fragment carries E629A point mutation; actives 0.66% (n = 390,000);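 active means mean inhibition of replicates at least 50% and at least half of replicates each reaching 50%; inconclusive means half or more replicates reach 50% but mean below 50%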;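 further: 0% = complete ARNT plus TACC3 wells and 100% = ARNT alone without TACC3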
XiGFP reactiv: activators of inactive X chromosome reactivation, primary screen, imaging, XiGFP fibroblasts, GFP high-content imaging, set 2; XiGFP mouse fibroblasts, % GFP-positive cells imaging, 3 d; cells co-treated with 5-aza-dC sensitizer; scaled so ellipticine positive control = 100%; AID 743238, 2013; activation, % at 7.58 µM; actives 0.055% (n = 360,000);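 active means mean normalized replicate activation at least 10% and every replicate at or above 10%; inconclusive means only one of the two criteria met; inactive means mean below 10% and not all replicates reach 10%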;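 further: 0% = median of on-plate neutral control wells and 100% = ellipticine 6 µM median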
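System: 68-5-11 XiGFP fibroblast line; Timing: 3 days compound exposure; Compound dosing: one concentration, pinned; Benchmarks: positive control ellipticine, 6 µM final; Buffer or medium: DMEM containing 5-aza-dC.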
DENV2 CPE: inhibitors of DENV2 cytopathic effect, primary screen, cell-based, plate reader, single concentration; actives 1.7% (n = 350,000); CPE inhibition, % at 9.99 µM; DENV2-infected cells, cytopathic effect rescue; in the data active means CPE inhibition above about 20%, passing the limit was not always enough; inconclusive means no clear call, values can overlap the other calls; tested in BHK-21 cells;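 further: 0% = median of neutral control wells and 100% = median of positive control wells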
FN deposition inh: inhibitors of fibronectin matrix deposition, primary screen, AH1F cells, Alexa488-fibronectin fluorescence, plate reader; AH1F fibroblasts, overnight; inhibition, % at 12.6 µM; actives 0.086% (n = 350,000); AID 743247, 2014;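 active means mean inhibition across replicates of 30% or more, regardless of how many single replicates reach that level; inconclusive means mean under 30% yet at least half of replicates reach 30%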;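 further: positive control wells lacked labelled fibronectin entirely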
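Schedule: 1 h cell adhesion before compound, then overnight fibronectin incubation; test system: AH1F fibroblast monolayer depositing Alexa488-labelled fibronectin into matrix; quantity: 10000 AH1F cells per well; probe or stimulus: fluorescent fibronectin at 24 nM final; signal: fluorescence, ex 485 nm, em 525 nm; evaluation: percent inhibition as loss of matrix-bound fibronectin fluorescence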
An asterisk follows results filed as active; ? = inconclusive; nt = no result shown.

SMILES	FGF22 binding	SIRT5 block	ARNT TACC3 PPI	XiGFP reactiv	DENV2 CPE	FN deposition inh
O=C(CN1C(=O)/C(=C/c2cccc(Br)c2)SC1=S)Nc1cccnc1	43.8*	1.3	-2.6	0.0	11.8	-2.5
O=C(Cn1nc(-c2ccc(Cl)cc2)ccc1=O)NCC1COCCO1 (stereo not given)	-0.6	18.2*	1.0	0.0	5.1	0.9
C[C@@H]1CN([C@@H](C)CO)C(=O)c2cc(NC(=O)Cc3cn(C)c4ccccc34)ccc2O[C@@H]1CN(C)Cc1ccc(Oc2ccccc2)cc1	0.0	19.0*	-1.1	-1.4	?	nt
Nc1nc(SCC(=O)Nc2cccc([N+](=O)[O-])c2)n[nH]1	-0.2	0.9	-11.6	-0.1	-1.9	-11.1
C[C@@H]1CN([C@H](C)CO)C(=O)c2cc(NC(=O)c3ccccc3)ccc2O[C@@H](C)CCCCO[C@H]1CN(C)Cc1ccc(Cl)c(Cl)c1	nt	nt	nt	0.2	nt	6.1
c1ccc(CSc2ccc(-c3ccccn3)nn2)cc1	-0.1	0.9	65.0*	0.0	-2.3	21.4
Cc1ccccc1S(=O)(=O)N1CC[C@@H]2[C@H]1c1cc(-c3ccc(C#N)cc3)ccc1N[C@@H]2CO	0.9	6.2	-4.3	0.1	77.4*	4.7
O=C(CC1CC1)N1CC2(C1)[C@H](c1ccccc1)[C@H](CO)N2Cc1ccccn1	0.3	-3.8	nt	0.1	22.7*	0.6
C[C@H](CO)N1C[C@H](C)[C@@H](CN(C)S(=O)(=O)c2cccs2)OCCCC[C@H](C)Oc2ccc(NS(=O)(=O)c3ccc(Cl)cc3)cc2C1=O	-0.7	-0.8	-1.2	0.0	12.5	-1.2
COc1ccc(NC(=O)Nc2cccc3c2O[C@@H](CN(C)Cc2ccc(Oc4ccccc4)cc2)[C@H](C)CN([C@@H](C)CO)C3=O)cc1	0.3	16.3*	19.4	-0.1	-1.3	nt
C[C@H]1CN([C@@H](C)CO)C(=O)c2cc(NS(=O)(=O)c3ccc(F)cc3)ccc2O[C@@H]1CN(C)Cc1ccccc1	0.0	1.7	-4.6	1.3	2.2	nt
CCc1noc(C)c1C(=O)OCC(=O)NCc1ccc(Cl)cc1	-0.3	18.2*	-3.2	-0.1	8.1	0.2
Cc1ccc(NC(=S)c2ccc(N(C)C)cc2)cc1	nt	nt	4.9	-0.1	nt	-6.3
C[C@@H]1CCCCO[C@@H](CN(C)Cc2ccc(Cl)c(Cl)c2)[C@@H](C)CN([C@@H](C)CO)C(=O)c2cc(NC(=O)NC3CCCCC3)ccc2O1	-0.8	15.9*	8.0	-1.1	-1.2	nt
C[C@H](CO)N1C[C@H](C)[C@H](CN(C)S(=O)(=O)c2cccs2)OCCCC[C@H](C)Oc2ccc(NC(=O)Nc3cccc4ccccc34)cc2C1=O	0.4	nt	-1.7	-0.7	0.2	nt
COc1ccc(Cn2cc3c(-c4ccc(F)cc4)nnc-3c3cc(OC)c(OC)cc32)cc1	0.2	-1.9	-11.9	80.5*	-15.5	-16.3
CCS(=O)(=O)Nc1ccc2c(c1)C(=O)N(C)[C@H]1CC[C@@H](CC(=O)N[C@@H]3CCN(Cc4ccccc4)C3)O[C@@H]1CO2	nt	nt	nt	0.2	nt	-9.5
O=C(N[C@@H]1CC[C@H](CCn2cc(C3(O)CCCC3)nn2)O[C@H]1CO)C1CCOCC1	-0.1	-6.0	1.4	0.0	-3.0	1.7
CCOc1ccc(NC(=O)CSc2ccc(-c3ccccn3)nn2)cc1	nt	nt	26.0*	0.0	nt	1.4
CC(=O)N1CCCCN2[C@@H](CO)[C@@H](c3ccc(C#Cc4ccccc4F)cc3)[C@@H]2C1	-0.2	-1.9	-6.9	0.0	58.9*	nt
CCS(=O)(=O)N1CCC2(CC1)CN(S(=O)(=O)c1ccccc1)[C@@H](CO)c1c2c2ccc(OC)cc2n1C	0.0	nt	nt	0.2	0.0	nt
CNC[C@H]1Oc2c(NC(=O)Nc3cccc4ccccc34)cccc2C(=O)N([C@@H](C)CO)C[C@H]1C	-0.3	-3.7	nt	0.2	?	1.2
COc1ccccc1N1CCN(S(=O)(=O)CCNC(=O)CCc2ccccc2)CC1	-0.2	0.6	nt	0.0	119.5*	1.4
CSCCC(N=C1NS(=O)(=O)c2ccccc21)C(=O)NCCc1ccccc1 (stereo not given)	0.4	1.8	-51.9	0.1	58.5*	3.9
COc1cccc(S(=O)(=O)Nc2ccc3c(c2)[C@@H]2C[C@@H](CC(=O)N(C)C)O[C@@H](CO)[C@@H]2O3)c1	-0.1	-2.2	-10.1	0.0	1.3	1.4
SMILES	FGF22 binding	SIRT5 block	ARNT TACC3 PPI	XiGFP reactiv	DENV2 CPE	FN deposition inh
C[C@@H]1CCCCO[C@@H](CN(C)C(=O)CCC(F)(F)F)[C@@H](C)CN([C@H](C)CO)C(=O)c2cc(NC(=O)CCCCCC(=O)Nc3ccccc3N)ccc2O1	0.0	nt	-4.6	0.0	-16.4	nt
CCOC(=O)N1CCC(NCCNC(=O)c2ccc(Cl)cc2)CC1	nt	nt	-5.2	nt	nt	-5.5
CCCNC(=O)N1CC2(CCN(CC3CCCC3)CC2)c2c(n(C)c3cc(OC)ccc23)[C@H]1CO	-0.3	1.5	nt	0.0	-8.3	11.9
CCCNC(=O)N1C[C@@H]2[C@H](c3ccccc31)[C@@H](CO)N2C(=O)Nc1ccccc1	-0.4	-2.3	-8.3	0.3	nt	nt
COc1ccccc1NC(=O)CCCCC(=O)Nc1ccccc1OC	-0.2	16.1*	-1.6	0.0	5.7	6.5
CC(=O)NC(CC(=O)N1CCN(C(C)=O)CC1)c1ccccc1 (stereo not given)	-0.1	24.6*	1.0	0.1	-4.9	-1.8
CC1=C(C(=O)N(C(C)C)C(C)C)CC(CC(=O)NC2CCCC2)C(=O)N1CCCN1CCCC1=O (stereo not given)	-0.1	-4.8	nt	-0.1	11.6	3.1
C[C@H]1CN([C@@H](C)CO)C(=O)c2cc(NS(=O)(=O)c3ccc(F)cc3)ccc2O[C@H]1CN(C)C(=O)NC1CCCCC1	0.0	nt	nt	0.0	2.6	nt
COc1ccc(C2CC(=O)C(C=NCCO)=C(O)C2)cc1 (stereo not given)	-0.1	23.2*	-6.8	0.1	-1.7	-1.1
C[C@H](CO)N1C[C@H](C)[C@@H](CN(C)Cc2cncnc2)Oc2cc(-c3cncnc3)ccc2S1(=O)=O	0.0	-1.4	-6.4	-0.9	?	nt
O=C(/C=C/c1ccc(-c2ccc(F)cc2)o1)N1CCCC1	0.1	21.0*	4.6	-0.6	-1.3	4.9
CCOC(=O)c1[nH]c(C)c(C(=O)OCC(=O)N2CC(=O)Nc3ccccc32)c1C	0.0	-0.3	-3.6	0.1	70.9*	3.2
CC(=O)N(C)C[C@H]1Oc2ncc(C3=CCCC3)cc2C(=O)N([C@@H](C)CO)C[C@@H]1C	0.1	-4.9	9.9	0.1	0.3	-6.7
CCCn1c(SCC(=O)N2CCCCC2)nnc1-c1ccccn1	43.9*	-10.3	nt	0.0	1.2	1.2

Source: PubChem BioAssay
